Residues, ends and D or L forms follow the SMILES beside them.

Assay [1] deals with NuMA_N (1885-1898) (human) (UniProt Q14980). The assay can be described thus: fluorescence polarisation. For orientation: Polarisation of emitted light reports the rotation of a fluorescent probe.
In assay [2] the target is NuMA_C (1898-1912) (human) (UniProt Q14980). The assay can be described thus: fluorescence polarisation.
In assay [3] the target is mInsc38 (aa 20-57) (mouse). The assay can be described thus: fluorescence polarisation.
Another assay deals with Mud peptide (Drosophila). Description: fluorescence polarisation.
The target in assay [4] is FITC-labeled NuMA peptide (aa 1886-1912) (human) (UniProt Q14980). The assay can be described thus: fluorescence polarisation + ITC.
Another assay deals with T1, LGN TPR repeats (Mus musculus, UniProt Q8VDU0).
T1 sequence (Q8VDU0 22-357): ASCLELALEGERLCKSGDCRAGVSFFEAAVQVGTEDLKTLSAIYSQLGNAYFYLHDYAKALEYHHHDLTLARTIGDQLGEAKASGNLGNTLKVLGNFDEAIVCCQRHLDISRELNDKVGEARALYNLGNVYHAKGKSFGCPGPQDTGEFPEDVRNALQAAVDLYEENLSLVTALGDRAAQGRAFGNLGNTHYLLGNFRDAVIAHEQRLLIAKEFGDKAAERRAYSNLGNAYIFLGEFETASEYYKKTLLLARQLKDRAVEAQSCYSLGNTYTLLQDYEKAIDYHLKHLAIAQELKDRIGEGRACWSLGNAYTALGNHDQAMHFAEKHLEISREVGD
The settings on record: fit of the LGN TPR0-7/NuMA fluorescence polarization binding curve; Fig. 2C. Put shortly: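 Fluorescence polarization at 25 °C using a fluorimeter with an automated polarizer. A FITC-labeled human NuMA peptide (~1 μM) was titrated with mouse LGN TPR0-7 in 50 mM Tris pH 8.0, 100 mM NaCl, 1 mM DTT, 1 mM EDTA. The LGN fragment was expressed from a modified pET32a vector in E. coli BL21(DE3) at 16°C and purified by Ni2+-NTA then size-exclusion chromatography.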

Assay [5] concerns the target mInsc22 (aa 19-40), peptide of the fluorescence assays (mouse). The assay can be described thus: fluorescence polarisation.

Consider LGN(15-350) (domain or fragment), for which the dissociation constant (Kd) in assay [1] came to 31700 nM; in assay [2], 67100 nM; in assay [3], 47 nM; in the assay with Mud peptide (Drosophila), 230 nM.
In the case of LGN (aa 27-350) (domain or fragment), the fold decrease in NuMA binding (against the longer LGN fragments) in assay [4] was determined as 200 fold.
Turning to LGN (aa 15-479) (domain or fragment), the Kd in assay [4] worked out at 60 nM.
As to `CC[C@H](C)[C@H](NC(=O)[C@H](CCCNC(=N)N)NC(=O)[C@H](CC(N)=O)NC(=O)[C@H](Cc1c[nH]c2ccccc12)NC(=O)[C@H](CC(=O)O)NC(=O)[C@H](CC(=O)O)NC(=O)[C@H](CC(C)C)NC(=O)[C@H](CCC(N)=O)NC(=O)[C@H](CCC(=O)O)NC(=O)[C@@H]1CCCN1C(=O)[C@H](CCC(=O)O)NC(=O)[C@H](CC(=O)O)NC(=O)[C@H](CCC(N)=O)NC(=O)[C@H](CS)NC(=O)[C@@H](NC(=O)CNC(=O)[C@H](CCSC)NC(=O)[C@H](Cc1ccc(O)cc1)NC(=O)[C@H](Cc1ccccc1)NC(=O)[C@H](CO)NC(=O)[C@@H](N)CC(N)=O)[C@@H](C)O)C(=O)N[C@@H](C)C(=O)N[C@@H](CCC(=O)O)C(=O)N[C@@H](CC(C)C)C(=O)N[C@@H](CCC(N)=O)C(=O)N[C@@H](CCC(N)=O)C(=O)N[C@@H](CCCNC(=N)N)C(=O)O` [NuMA] (H-NSFYMGTCQDEPEQLDDWNRIAELQQR-OH; N-terminus and C-terminus assumed), the “Hill coefficient of LGN/NuMA binding curve” value on LGN TPR repeats is reported as approximately 2.0.
As for “LGN TPR4-7 (aa 191-350) (domain or fragment)”, the fold decrease in binding affinity (against LGN TPR0-7) in assay [5] came out at 10 fold.

The term Kd denotes the free concentration of one partner at which half of the binding sites on the other are occupied at equilibrium, for simple one-to-one binding.
